# From PubChem
# PfG6PD inh = PfG6PD (Plasmodium falciparum) enzyme inhibition | inhibition, % at 20 µM | AID 504690 | PfGluPho enzyme, NADPH resazurin-diaphorase fluorescence | actives 0.78% (n = 350,000);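 active = inhibition reaching at least a set limit at 20 µM in the primary screen, cut at about 59% in these data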;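 also: 0% = DMSO wells with substrate and 100% = DMSO wells lacking glucose-6-phosphate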
# HKDC1 inhibitor = inhibitors of human hexokinase HKDC1. Q2TB90. recombinant HKDC1, G6PDH/diaphorase resazurin coupled fluorescence. inhibition, % at 20 µM. actives 0.16% (n = 340,000). AID 493160;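 active = inhibition above about 35% when tested at 20 µM, limit read from the data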;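 also: plate controls were DMSO wells with enzyme for no effect and DMSO wells lacking enzyme for full effect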
#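 test system = in-house recombinant HK5 (HKDC1) enzyme | amount = HKDC1 at 5 µg/mL | control set = DMSO-enzyme wells negative, buffer-substituted wells positive | compound = one dose of 20 µM, 1% DMSO | schedule = reaction time 90 min, room temperature, protected from light | technique = resorufin fluorescence at 613 nm | reagent = glucose with 1 mM ATP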
# Exocytosis inh = lytic granule exocytosis inhibition; TALL-104 LAMP-1 surface exposure, flow cytometry; cells stimulated with thapsigargin and PMA; inhibition, % at 10 µM; actives 0.66% (n = 360,000);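 active = inhibition above about 55%, limit read from the data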
# ABHD5 PLIN5 PPI = blocks binding of human ABHD5 to perilipin-5. Split G. princeps luciferase complementation, luminescence, 4 h. inhibition, % at 4 µM. actives 0.78% (n = 360,000). AID 602281;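 active = inhibition above the mean inhibition across every tested compound plus 3 SD, cut at about 22% in these data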;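 also: 0% = DMSO only wells and the 100% control is not disclosed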
# Target sequence (Q00G26 whole entry, looked up): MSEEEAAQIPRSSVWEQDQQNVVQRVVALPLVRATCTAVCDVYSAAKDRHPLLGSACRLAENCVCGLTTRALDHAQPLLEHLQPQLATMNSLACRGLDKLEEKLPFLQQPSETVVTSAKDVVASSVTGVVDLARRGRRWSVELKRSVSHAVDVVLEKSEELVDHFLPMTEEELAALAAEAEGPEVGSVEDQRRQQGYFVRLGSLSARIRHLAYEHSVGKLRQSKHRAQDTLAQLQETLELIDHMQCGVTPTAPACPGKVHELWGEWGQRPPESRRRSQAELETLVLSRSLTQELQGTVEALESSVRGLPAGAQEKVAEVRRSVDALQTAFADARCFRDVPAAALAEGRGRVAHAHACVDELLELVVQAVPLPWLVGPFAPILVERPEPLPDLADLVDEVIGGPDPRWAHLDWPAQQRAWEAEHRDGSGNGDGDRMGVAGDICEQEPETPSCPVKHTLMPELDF
# Target sequence (Q8WTS1 whole entry, looked up): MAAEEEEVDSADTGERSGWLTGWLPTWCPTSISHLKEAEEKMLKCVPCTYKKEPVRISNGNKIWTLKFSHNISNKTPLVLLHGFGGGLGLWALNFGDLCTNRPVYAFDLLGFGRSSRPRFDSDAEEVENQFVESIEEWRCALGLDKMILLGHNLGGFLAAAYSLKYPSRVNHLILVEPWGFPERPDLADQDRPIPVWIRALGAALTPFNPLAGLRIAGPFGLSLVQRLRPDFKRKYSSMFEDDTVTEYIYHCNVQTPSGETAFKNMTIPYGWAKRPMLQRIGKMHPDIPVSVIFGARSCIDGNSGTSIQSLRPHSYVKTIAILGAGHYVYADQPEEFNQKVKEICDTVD
# Starred values were filed as active, the others as inactive; · = not tested or not shown. An excerpt weighted towards active compounds, which were near 2.2% of everything screened.
SMILES,PfG6PD inh,HKDC1 inhibitor,Exocytosis inh,ABHD5 PLIN5 PPI
COc1ccc(C=C2C(=O)c3ccccc3C2=O)cc1O,17,4,4,5
C#CCOCCOCCOCCNc1nc(N2CCN(C(=O)[C@H](CCC(=O)O)n3cc([C@@H](N)CCCCN)nn3)CC2)nc(N2CCN(C(=O)[C@H](CCCCN)n3cc([C@@H](N)CC(N)=O)nn3)CC2)n1,-7,-2,59*,7
Cc1noc(/C=C/c2ccco2)c1S(=O)(=O)N1CCC(C(=O)N2CCc3ccccc3C2)CC1,5,1,2,22*
O=C(NNC(=O)c1ccccc1OCc1ccccc1)c1ccccc1F,4,-6,-10,-1
Clc1ccc2nc(-c3ccco3)c(Cc3ccsc3)n2c1,·,·,53,49*
O=c1/c(=C/c2ccc(O)c([N+](=O)[O-])c2)sc2nc3ccccc3n12,20,9,70*,1
CCOc1ccc(CCN2C(=S)N([C@@H](Cc3ccc(O)cc3)CN3CCCC3CN3C(=S)NC[C@@H]3Cc3ccc(O)cc3)C[C@@H]2CC(C)C)cc1 (some centres not stated),24,-1,-4,8
Cc1cc(N=Nc2ccccc2)c(NCC(O)C(O)C(O)CO)cc1C (configuration not stated),15,1,-3,22*
Cc1cc(O)c(C=O)c2c1C(=O)Oc1c(CO)c(O)c3c(c1O2)C(O)OC3=O (configuration not stated),25,37*,-2,73*
COc1ccccc1CNC(=O)c1c(N)n(CCCN2CCOCC2)c2nc3ccccc3nc12,32,5,72*,12
O=c1[nH][nH]c(=S)n1C1CCCCC1,95*,-6,·,·
CN(C)CCCNC(=O)c1cc(C(=O)c2ccccc2)c[nH]1,-5,-1,-2,7
CCOC(=O)/C(C#N)=C/c1cc(C)n(-c2ccc(C)cc2)c1C,-14,-3,86*,3
Cc1ccccc1OCC(=O)Nc1ccc(C(=O)Nc2ccccc2C(=O)O)cc1,-19,6,-6,3
O=C(Nc1nnc(C2CCCCC2)s1)c1ccc(Br)s1,49,14,-2,2
COc1cc(/C=C2\CC/C(=C\c3ccc(OCCO)c(OC)c3)C2=O)ccc1OCCO,10,-7,1,22
CCSC1(SCC)N=C(N)C2(C#N)C(c3ccc(F)cc3)C12C#N (configuration not stated),2,-3,69*,14
Nc1nc(CCl)nc(Nc2ccc3ccccc3c2)n1,12,12,40,11
Nc1sc2c(c1C(=O)NC1CCS(=O)(=O)C1)CCCC2 (configuration not stated),62*,6,5,-30
C#CCOCCOCCOCCNc1nc(N2CCN(C(=O)CCCCCCCCCCNC(=O)[C@H](CCCCN)n3cc(CCCC(=O)O)nn3)CC2)nc(N2CCN(C(=O)CCCCCCCCCCNC(=O)[C@H](CCCN=C(N)N)n3cc(C[C@@H](C)CC)nn3)CC2)n1,30,-10,18,45*
COc1ccccc1OC(=O)c1cc2ccccc2oc1=O,-3,-1,2,2
O=C(/C=C/c1cccc(O)c1)c1ccc(N2CCOCC2)cc1,10,0,-2,18
COc1ccccc1C(=O)Nc1ccc2c(c1)nc1n2CCN(C2CCCCC2)C1,17,3,-1,4
Cc1ccc2c(c1)/C(=C/c1ccccc1)C(=O)N2,9,18,25,23*
CCN(CC)CCCN1C=C2C(=O)C(C)(OC(=O)CCc3ccccc3)C(=O)C=C2C=C1c1ccc(C#N)cc1 (configuration not stated),30,13,2,-28
SMILES,PfG6PD inh,HKDC1 inhibitor,Exocytosis inh,ABHD5 PLIN5 PPI
O=C(Nc1ccc(Nc2ccccc2)cc1)c1ccc(Cl)c([N+](=O)[O-])c1,18,3,99*,-7
Cc1ccc2c(C)c(C(=O)N3CCC(O)(c4ccccc4)CC3)oc2c1C,24,0,-31,-3
C#CCOCCOCCOCCNc1nc(N2CCN(C(=O)CCCCCCCCCCNC(=O)[C@H](CCCCN)n3cc(CCO)nn3)CC2)nc(N2CCN(C(=O)CCCCCCCCCCNC(=O)[C@H](CCCN=C(N)N)n3cc(C[C@@H](C)CC)nn3)CC2)n1,62*,-3,-5,50*
Cc1ccc(CNC(=O)C2c3ccccc3C(=O)N3CCc4ccccc4C23)o1 (configuration not stated),34,2,5,22*
CC(=O)N1c2ccccc2N=C(c2ccc(C(F)(F)F)cc2)C1C(=O)NC1CCCC1 (configuration not stated),·,·,5,1
CCN(c1ccccc1)S(=O)(=O)c1ccc(C(=O)Nc2ccncc2)cc1,23,-3,-12,2
CCCSC1=C(C#N)C(c2cccs2)CC(=O)N1 (configuration not stated),-2,-1,90*,-10
O=C(NC(NC(=O)c1ccccc1)c1cccc([N+](=O)[O-])c1)c1ccccc1,2,1,2,4
